Key:
DU-145 = assay: Growth inhibition of human DU145 cells after 96 hrs by trypan blue exclusion assay; assay type: functional; settings: DU-145, 96 h
K562 = assay: Growth inhibition of human K562 cells expressing p210Bcr/Abl after 96 hrs by trypan blue exclusion assay; assay type: functional, cell-based; settings: K562, 96 h
In short: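 K562 cells were kept in RPMI with 10% FBS and penicillin–streptomycin at 37 °C under 5% CO2. Cells were seeded at 1 × 10^5 cells/mL with a range of compound concentrations, using DMSO as the negative control. After 96 h, viability was counted by Trypan blue exclusion and expressed as percent of DMSO control to derive GI50.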

Structure (SMILES)	GI50 (DU-145) [µM]	GI50 (K562) [µM]
Cc1ccc(CS/C(=C/c2ccccc2Br)C(=O)c2ccc(Cl)cc2)cc1	10	10
O=C(/C(=C\c1ccc(O)c([N+](=O)[O-])c1)S(=O)(=O)Cc1ccc(Br)cc1)c1c(F)c(F)c(F)c(F)c1F	50	50
Cc1ccc(/C=C(\C(=O)c2ccc(Br)cc2)S(=O)(=O)Cc2ccc(F)cc2)s1	1	1
COc1ccccc1/C=C(\C(=O)c1ccc(Cl)cc1)S(=O)(=O)c1ccc(C)cc1	1	1
O=C(/C(=C\c1ccc(O)cc1)S(=O)(=O)Cc1ccc(Cl)c(Cl)c1)c1ccc(Cl)cc1	10	10
O=C(/C(=C\c1ccc(Br)c([N+](=O)[O-])c1)Sc1ccc(Br)cc1)c1ccc(Br)cc1	1	1
Cc1ccsc1/C=C(/SCc1ccc(F)cc1)C(=O)c1ccc(Cl)cc1	50	50
O=C(/C(=C\c1ccc(F)cc1Cl)Sc1ccc(Br)cc1)c1ccc(Br)cc1	1	1
O=C(O)c1ccc(C(=O)/C(=C\c2ccc(Br)cc2)SCc2ccc(F)cc2)cc1	> 100	> 100
CSc1ccc(/C=C(/SCc2ccc(Cl)cc2)C(=O)c2ccc(Cl)cc2)cc1	25	1
COc1ccccc1/C=C(\C(=O)c1ccc(Cl)cc1)S(=O)(=O)Cc1ccc(C)cc1	10	10
O=C(/C(=C\c1c[nH]c2ccccc12)SCc1ccc(F)cc1)c1ccc(Cl)cc1	1	1
COc1cc(C(=O)/C(=C\c2ccc([N+](=O)[O-])c(O)c2)SCc2ccc(Br)cc2)cc(OC)c1OC	1	1
Cc1ccc(S/C(=C/c2c(O)cc(O)cc2O)C(=O)c2ccc(Cl)cc2)cc1	> 100	> 100
Cc1ccc(C)c(/C=C(\C(=O)c2ccc(Br)cc2)S(=O)(=O)Cc2ccc(F)cc2)c1	1	1
Cc1ccc(S/C(=C/c2ccc(F)cc2F)C(=O)c2ccc(Br)cc2)cc1	> 100	> 100
COc1ccc(S(=O)(=O)/C(=C/c2ccc(Cl)cc2Cl)C(=O)c2ccc(Br)cc2)cc1	20	20
O=C(/C(=C\c1c(O)cc(O)cc1O)Sc1ccc(Br)cc1)c1ccc(Cl)cc1	50	50
COc1ccc(C(=O)/C(=C\c2c(OC)cc(OC)cc2OC)Sc2ccc(F)cc2)cc1	50	50
O=C(/C(=C\c1ccc(Br)cc1)S(=O)(=O)c1ccc(Br)cc1)c1ccccc1O	> 100	10
O=C(/C(=C\c1ccc(Br)cc1)Sc1ccc(Br)cc1)c1ccc(Cl)cc1	1	1
Cc1ccc(CS/C(=C/c2ccc(O)c(O)c2O)C(=O)c2ccc(Cl)cc2)cc1	50	50
Cc1ccc(CS/C(=C/c2ccccc2F)C(=O)c2ccc(Br)cc2)cc1	10	1
COc1ccccc1/C=C(\C(=O)c1ccc(Br)cc1)S(=O)(=O)c1ccc(C)cc1	1	1
COc1cc(C(=O)/C(=C\c2ccc(O)c([N+](=O)[O-])c2)SCc2ccc(Br)cc2)cc(OC)c1OC	1	1

Structure (SMILES)	GI50 (DU-145) [µM]	GI50 (K562) [µM]
Cc1ccc(S(=O)(=O)/C(=C/c2ccccc2F)C(=O)c2ccc(Cl)cc2)cc1	2.5	1
O=C(/C(=C\c1ccc(Cl)cc1)Sc1ccc(Br)cc1)c1ccc(Br)cc1	1	1
COc1ccc(/C=C(/Sc2ccc(Br)cc2)C(=O)c2ccc(Cl)cc2)cc1	50	1
Cc1ccc(CS/C(=C/c2ccc(F)c([N+](=O)[O-])c2)C(=O)c2ccc(Cl)c([N+](=O)[O-])c2)cc1	1	< 1
Cc1ccc(/C=C(/SCc2ccc(Cl)cc2)C(=O)c2ccc(Cl)cc2)s1	50	50
COc1ccccc1/C=C(/Sc1ccc(C)cc1)C(=O)c1ccc(Cl)cc1	25	10
Cc1ccc(S(=O)(=O)/C(=C/c2ccccc2OCc2ccccc2)C(=O)c2ccc(Br)cc2)cc1	1	1
Cc1ccc(/C=C(\C(=O)c2ccc(Cl)cc2)S(=O)(=O)Cc2ccc(Cl)cc2)s1	1	1
CN(C)c1ccc(/C=C(\C(=O)c2ccc(C(=O)O)cc2)S(=O)(=O)Cc2ccc(Cl)cc2)cc1	> 100	> 100
Cc1ccc(S(=O)(=O)/C(=C/c2c[nH]c3ccc(Cl)cc23)C(=O)c2ccc(Br)cc2)cc1	10	10
O=C(/C(=C\c1ccccc1OCc1ccccc1)S(=O)(=O)Cc1ccc(Cl)cc1)c1ccc(Br)cc1	10	1
COc1ccc(/C=C(\C(=O)c2ccc(Cl)cc2)S(=O)(=O)c2ccc(Br)cc2)cc1O	10	10
Cc1ccc(CS(=O)(=O)/C(=C/c2ccc(Br)cc2)C(=O)c2ccc(Cl)cc2)cc1	25	10
Cc1ccc(CS(=O)(=O)/C(=C/c2ccc(S(C)(=O)=O)cc2)C(=O)c2ccc(Br)cc2)cc1	10	1
O=C(/C(=C\c1c[nH]c2ccccc12)Sc1ccc(Br)cc1)c1ccc(Br)cc1	1	1
O=C(/C(=C\c1ccc([N+](=O)[O-])c(O)c1)Sc1ccc(Br)cc1)c1c(F)c(F)c(F)c(F)c1F	1	1
CCOc1ccc(/C=C(\C(=O)c2ccc(Br)cc2)S(=O)(=O)c2ccc(Br)cc2)c(OCC)c1	10	1
Cc1ccsc1/C=C(\C(=O)c1ccc([N+](=O)[O-])cc1)S(=O)(=O)Cc1ccc(Cl)cc1	1	1
Cc1ccc(CS(=O)(=O)/C(=C/c2cc(C)cc(C)c2)C(=O)c2ccc(Cl)cc2)cc1	10	10
O=C(/C(=C\c1ccc(O)cc1)SCc1ccc(Cl)cc1)c1ccc(Br)cc1	10	1
Cc1ccc(S/C(=C/c2c[nH]c3ccc(Br)cc23)C(=O)c2ccc(Br)cc2)cc1	1	10
CN(C)c1ccc(/C=C(/SCc2ccc(Cl)cc2)C(=O)c2ccc(C(=O)O)cc2)cc1	1	1
O=C(/C(=C\c1ccc(Cl)cc1)SCc1ccc(Cl)cc1)c1ccccc1Cl	30	1
O=C(/C(=C\c1ccc(F)cc1F)S(=O)(=O)c1ccc(Br)cc1)c1ccc(Br)cc1	7.5	1
O=C(/C(=C\c1cc(Br)c(O)c(Br)c1)SCc1ccc(Br)cc1)c1ccc(Br)cc1	1	10

Structure (SMILES)	GI50 (DU-145) [µM]	GI50 (K562) [µM]
CCOc1ccc(/C=C(\C(=O)c2ccc(Cl)cc2)S(=O)(=O)Cc2ccccc2Cl)cc1OC	10	1
O=C(/C(=C\c1ccc(F)cc1C(F)(F)F)[S+]([O-])Cc1ccc(Cl)cc1)c1ccc(Cl)cc1 (stereo not drawn)	50	50
Cc1ccc(CS/C(=C/c2ccc(Br)cc2)C(=O)c2ccc(Cl)cc2)cc1	10	1
O=C(/C(=C\c1ccc(Br)cc1)SCc1ccc(F)cc1)c1ccc(Cl)cc1	9	1
O=C(/C(=C\c1ccccc1OCc1ccccc1)SCc1ccc(F)cc1)c1ccc(Br)cc1	1	1
COc1ccccc1/C=C(\C(=O)c1ccc(Cl)cc1)S(=O)(=O)c1ccc(Br)cc1	10	10
COc1cc(OC)c(/C=C(/SCc2ccc(Cl)cc2)C(=O)c2ccc([N+](=O)[O-])cc2)c(OC)c1	> 100	50
CCOc1ccc(/C=C(\C(=O)c2ccc(Br)cc2)S(=O)(=O)c2ccc(Br)cc2)cc1OC	1	1
COc1cc(/C=C(/Sc2ccc(Br)cc2)C(=O)c2ccc(Br)cc2)ccc1F	10	1
O=C(/C(=C\c1ccc(OCc2ccccc2)cc1)SCc1ccc(Cl)cc1Cl)c1ccc(Cl)cc1	1	1
O=C(/C(=C\c1ccc(Br)c(O)c1)S(=O)(=O)c1ccc(Br)cc1)c1ccc(Br)cc1	50	50
COc1cc(OC)c(/C=C(\C(=O)c2ccc(Cl)cc2)S(=O)(=O)Cc2ccc(F)cc2)c(OC)c1	25	1
O=C(/C(=C\c1c(O)cc(O)cc1O)SCc1ccc(Cl)cc1)c1ccc(Cl)cc1	> 100	> 100
COc1ccc(/C=C(\C(=O)c2ccc(Cl)cc2)S(=O)(=O)c2ccc(Br)cc2)cc1	10	10
Cc1ccc(S(=O)(=O)/C(=C/c2cc(C)cc(C)c2)C(=O)c2ccc(Cl)cc2)cc1	1	1
O=C(/C(=C\c1ccc(O)cc1O)SCc1cccc(Cl)c1)c1ccc(Br)cc1	50	25
COc1ccc(C(=O)/C(=C\c2ccc(OC)c(O)c2)Sc2ccc(F)cc2)cc1	1	1
O=C(/C(=C\c1ccc([N+](=O)[O-])c(O)c1)SCc1ccc(Br)cc1)C1CCNC1 (stereo not drawn)	> 100	> 100
Cc1ccc(/C=C(/SCc2ccc(Cl)cc2)C(=O)c2ccc([N+](=O)[O-])cc2)s1	25	25
COc1ccc(/C=C(/SCc2ccc(F)cc2)C(=O)c2ccc(Br)cc2)cc1O	1	1
Cc1cc(C)cc(/C=C(/Sc2ccc(Br)cc2)C(=O)c2ccc(Cl)cc2)c1	10	1
O=C(/C(=C\c1ccc(O)c([N+](=O)[O-])c1)SCc1ccc(Br)cc1)c1ccc(Br)cc1	10	10
CCOc1ccc(/C=C(/SCc2ccc(Cl)c(Cl)c2)C(=O)c2ccc(Cl)cc2)cc1OC	25	1
Cc1ccc(S/C(=C/c2ccc(-c3ccccc3)cc2)C(=O)c2ccc(Br)cc2)cc1	50	25
